SR-BI DiI inh: mouse SR-BI HDL lipid transfer inhibition | AID 488896 | ldlA[mSR-BI] CHO cells, DiI-HDL uptake fluorescence, 3 h | Q61009 | inhibition, % at 12.5 µM | actives 0.96% (n = 320,000);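 active means mean replicate inhibition of at least 70% and a set share of replicates each scoring 70 or more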;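 further: 0% = median of neutral control wells and 100% = median of positive control wells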
Target sequence (Q61009 whole entry, looked up): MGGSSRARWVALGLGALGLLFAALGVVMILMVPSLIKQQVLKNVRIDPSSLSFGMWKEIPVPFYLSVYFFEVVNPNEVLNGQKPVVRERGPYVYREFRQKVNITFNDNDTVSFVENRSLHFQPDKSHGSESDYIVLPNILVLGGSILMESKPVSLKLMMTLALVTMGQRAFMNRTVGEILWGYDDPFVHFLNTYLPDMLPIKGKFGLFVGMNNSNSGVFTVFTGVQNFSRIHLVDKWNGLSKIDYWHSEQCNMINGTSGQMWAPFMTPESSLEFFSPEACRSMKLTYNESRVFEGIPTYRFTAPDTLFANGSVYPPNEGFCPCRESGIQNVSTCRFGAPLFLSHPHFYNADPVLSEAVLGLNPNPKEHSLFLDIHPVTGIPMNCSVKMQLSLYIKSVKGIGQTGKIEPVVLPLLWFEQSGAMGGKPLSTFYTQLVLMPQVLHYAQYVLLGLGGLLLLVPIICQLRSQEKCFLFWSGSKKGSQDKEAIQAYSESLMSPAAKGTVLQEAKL
Wnt bcat act: activators of Wnt/beta-catenin signaling; Wnt/beta-catenin reporter cell assay, activator, plate reader; actives 1.2% (n = 300,000); AID 743398; activation, % at 9.35 µM; in the data active means activation above about 30%, passing the limit was not always enough;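 further: 0% = neutral control wells and 100% = positive control wells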
SR-BI DiI-HDL act: SR-BI HDL lipid transfer activation; CHO ldlA[mSR-BI] cells, DiI-HDL uptake fluorescence, 3 h; 100 = double the neutral-control signal; activation, % at 12.5 µM; actives 0.096% (n = 320,000);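 active means mean replicate activation of at least 60% and every replicate at or above 60%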;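 further: 0% = median plate neutral-control signal and 100% = twice that signal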
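Material: SR-BI-overexpressing, LDLR-lacking CHO cells | Dosing: Single compound concentration, delivered by pin transfer | Probe or stimulus: Labelled HDL, 10 µg/mL | Signal: Bottom-read cell fluorescence after medium removal, ex 550/em 595 nm | Schedule: 3 h, 37 °C | Evaluation: HDL uptake via cellular fluorescence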
HSF1 activator: increases HSF-1 driven luciferase reporter signal. NIH3T3-HGL HSF-1 luciferase reporter, MG132, 8 h; 100% = twice DMSO control signal. activation, % at 9 µM. actives 1.7% (n = 300,000). AID 504408;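 active means mean replicate activation of at least 50% with a set share of replicates each reaching 50%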;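 further: 0% = median of the neutral control wells and 100% = twice that signal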
MITF act: MITF TRPM1 promoter activation in melanoma cells; activation, % at 12.5 µM; actives 0.75% (n = 300,000); SK-MEL-5 TRPM1-promoter luciferase, 24 h; % of positive control, neutral wells = 0;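 active means mean activation of at least 80% with every replicate also reaching 80%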;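 further: 0% = neutral control wells and 100% = parthenolide positive control wells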
An asterisk follows results filed as active; u = inconclusive; x = not tested or not shown. Sampled rows, rich in hits. Any-hit rate of the full collection: about 3.6%.

SMILES | SR-BI DiI inh | Wnt bcat act | SR-BI DiI-HDL act | HSF1 activator | MITF act
CSc1ccccc1NC(=O)CN(Cc1ccccc1)S(C)(=O)=O | 75* | -8 | -75 | -4 | -11
CC1CCC(=O)N(CCSc2ccccc2)CC1 (configuration not stated) | 0 | 33* | 0 | 40 | 87*
Cc1cccc2nc(CSc3nc4ccccc4[nH]3)cn12 | 3 | -1 | -3 | 20 | 40
CCN1C(=O)N[C@H]2C[C@@H](c3ccccc3)[C@@H](C)[C@@H](C(=O)N3CCCC3)C[C@H]21 | x | -1 | x | x | x
Cc1nc(N2CCC(C)CC2)c2c(C)c(C(=O)Nc3ccc(C(F)(F)F)cc3)sc2n1 | 75* | -5 | -75 | 8 | -13
O=S1(=O)N[C@@H](Cc2ccccc2)COc2cccc(N3CCC[C@@H]3CO)c21 | x | -5 | x | x | x
CCOC(=O)/C(C#N)=C\c1cc(C)n(-c2ccccc2)c1C | 30 | 12 | -30 | -69 | x
OCC1OC(C(N=Nc2ccccc2)=NNc2ccccc2)C(O)C1O (configuration not stated) | x | 2 | x | x | x
Cc1c(C(=O)Nc2nccs2)oc2ccc(F)cc12 | 1 | 38* | -1 | x | 34
CCOC(=O)C1=CCN(S(=O)(=O)c2cccc(Cl)c2)C1c1cccc(Br)c1 (configuration not stated) | x | -2 | x | x | x
CSc1sc(C(=O)NCC2CC2)cc1S(=O)(=O)C(C)C | 2 | 4 | -2 | 2 | -3
COc1ccc(/C=C/C(=O)NC(=S)NCCc2ccc(OC)c(OC)c2)cc1 | 83* | -1 | -83 | -67 | -22
CSc1cccc(CNC(=O)C2CCC(=O)N(CCc3ccccc3)C2)c1 (configuration not stated) | x | 46* | x | x | x
O=C(NCc1cccnc1)c1cc(C2CCCCN2C(=O)c2ccc3ccccc3c2)on1 (configuration not stated) | x | -1 | x | x | x
CCn1c(-c2ccccc2)c(C(=O)CCl)c2ccccc21 | -16 | -1 | 16 | 98* | -71
O=C(C[C@H]1CC[C@@H](NC(=O)Cc2cccnc2)[C@@H](CO)O1)NCc1ccc2c(c1)OCO2 | x | 10 | x | x | x
COc1ccc(C2=CSC(/N=C/c3ccc(F)cc3)=NN2)cc1 | 75* | 0 | -75 | 9 | -4
O=C(CCNc1ccccc1)c1ccc2c(c1)OCO2 | 20 | 48* | -20 | -7 | x
C=CCN=C1NC(c2ccccc2C(F)(F)F)C(C(=O)OC)=C(C)N1Cc1cccc(C(F)(F)F)c1 (configuration not stated) | x | -7 | x | x | x
O=C(NC1CCCCCC1)c1c(O)c2ccccc2[nH]c1=O | -12 | x | 12 | x | 99*
CCCC1(C2CCCC2)NC(=O)NC1=O (configuration not stated) | -11 | -2 | 11 | x | 8
O=C1C(=C(c2ccccc2)N2CCOCC2)Cc2ccccc21 | x | -11 | x | x | x
COCCn1c(C)cc(C(=O)COC(=O)c2ccc(-n3nc(C)cc3C)cc2)c1C | 12 | -1 | -12 | 60* | 0
C=CCSc1nnc(-c2ccc(Cl)cc2Cl)o1 | -2 | u | 2 | 57* | 59
O=C1CCCC2=C1C(c1ccc(Cl)cc1)n1c(s/c(=C\c3ccc4ccncc4c3)c1=O)=N2 (configuration not stated) | 59 | 36* | -59 | u | 2
SMILES | SR-BI DiI inh | Wnt bcat act | SR-BI DiI-HDL act | HSF1 activator | MITF act
COc1ccc(C(=O)O/N=C(\N)c2ccc(OC)c(OC)c2)cc1 | 12 | 26 | -12 | 66* | 102*
C/C=C1\COC(C(=O)NCCN2CCCC2)(C(F)(F)F)C=C1C=C1CCCCC1 (configuration not stated) | 0 | 6 | 0 | 0 | -7
COc1cccc2cc(-c3nc(-c4cccs4)cs3)c(=O)oc12 | 65 | 59* | -65 | 47 | 85*
Cc1ccc(C(=O)CC(=O)c2ccccc2)cc1 | -13 | 18 | 13 | 16 | x
Cc1cccc(CN2[C@H](COC(=O)Nc3ccccc3)C=CS2(=O)=O)c1 | x | 18 | x | x | x
c1ccc(-c2nc3ccccc3[nH]2)nc1 | -33 | 20 | 33 | 15 | 64
CC1=CC2C(C(O)CC3(C)C2CC(C)C32OCOC23COCO3)C2(C)C/C(=C\O)C(=O)C=C12 (configuration not stated) | -7 | -25 | 7 | 94* | -80
O=C(Nc1ccc(F)c(Cl)c1)c1csc([C@H]2C[C@H](O)[C@@H](CO)O2)n1 | x | 40* | x | x | x
COc1ccc(C(=O)OCC(=O)Nc2ccc3c(c2)OCCO3)c(OC)c1 | -3 | -5 | 3 | x | 3
O=C(N/N=C/c1ccc(Br)cc1)c1ccc(Br)o1 | 15 | 56* | -15 | 45 | 103*
COc1ccc(S(=O)(=O)N2CCC[C@H]2C(=O)N2CCC[C@H]2C(=O)N[C@@H](C)c2ccccc2)cc1C | x | -1 | x | x | x
COCC(C)NC(=O)/C(=C/c1ccccc1)c1ccccc1 (configuration not stated) | -32 | 5 | 32 | 60* | -5
O=[N+]([O-])c1ccc(-c2cn(-c3ccccc3F)c(=S)[nH]2)cc1 | -4 | 2 | 4 | 60* | 24
COc1ccc(C2CC(c3cccs3)=NN2C(=O)CCCC(=O)O)cc1OC (configuration not stated) | x | -2 | x | x | x
CN1CC(=O)N2C(c3cccc([N+](=O)[O-])c3)c3[nH]c4ccccc4c3C[C@H]2C1=O (some centres not stated) | 80* | 8 | -80 | -5 | -19
Cc1ccc(OCC(=O)Nc2cccnc2Cl)cc1C | x | 10 | x | 0 | 87*
COC(=O)/C(=C/c1ccc2c(c1)c1ccccc1n2C)NC(=O)c1ccccc1 | -7 | x | 7 | 73* | -2
Cc1nc(N(C)C2CCCCC2)c2nnn(Cc3ccc(F)cc3)c2n1 | x | -11 | x | x | x
COc1ccc(S(=O)(=O)N2CCc3cc4c(cc3C2C)OCCCO4)cc1 (configuration not stated) | -27 | 0 | 27 | 1 | -10
O=C1C2C3C=CC(C3)C2C(=O)N1/N=C/c1cn(Cc2ccccc2)c2ccccc12 (configuration not stated) | -4 | x | 4 | 25 | x
Cc1c(C(=O)N2CCN(C(=O)c3ccccc3)CC2)oc2ccc(F)cc12 | 11 | 3 | -11 | x | -20
CC1(C)CC(=O)C2=C(C1)OC(N)=C(C#N)C2C#Cc1ccccc1 (configuration not stated) | x | 4 | x | 78* | -3
CCN(CC)S(=O)(=O)c1cc(C(=O)N=c2sccn2C)ccc1OC | -11 | -1 | 11 | 18 | -18
C/C(=N\NC(=O)c1cccc(C)c1O)c1ccc(NC(=O)Cc2ccccc2)cc1 | -1 | 13 | 1 | 18 | 92*
COc1ccc(C(=O)ON=C(C)c2nccs2)cc1 | x | -3 | x | x | x
Cc1c(C)c2ccc(OCC(=O)Nc3nccs3)cc2oc1=O | -14 | 22 | 14 | 5 | -11
COc1ccccc1CN=C1Nc2ccccc2CS1 | -16 | 6 | 16 | 123* | 29
